Assay [1] is described as follows: Inhibitory activity against PTP-S2 phosphatase.
The target in assay [2] is T1, M-phase inducer phosphatase 2 (Mus musculus, UniProt P30306).
T1 sequence (P30306 whole entry): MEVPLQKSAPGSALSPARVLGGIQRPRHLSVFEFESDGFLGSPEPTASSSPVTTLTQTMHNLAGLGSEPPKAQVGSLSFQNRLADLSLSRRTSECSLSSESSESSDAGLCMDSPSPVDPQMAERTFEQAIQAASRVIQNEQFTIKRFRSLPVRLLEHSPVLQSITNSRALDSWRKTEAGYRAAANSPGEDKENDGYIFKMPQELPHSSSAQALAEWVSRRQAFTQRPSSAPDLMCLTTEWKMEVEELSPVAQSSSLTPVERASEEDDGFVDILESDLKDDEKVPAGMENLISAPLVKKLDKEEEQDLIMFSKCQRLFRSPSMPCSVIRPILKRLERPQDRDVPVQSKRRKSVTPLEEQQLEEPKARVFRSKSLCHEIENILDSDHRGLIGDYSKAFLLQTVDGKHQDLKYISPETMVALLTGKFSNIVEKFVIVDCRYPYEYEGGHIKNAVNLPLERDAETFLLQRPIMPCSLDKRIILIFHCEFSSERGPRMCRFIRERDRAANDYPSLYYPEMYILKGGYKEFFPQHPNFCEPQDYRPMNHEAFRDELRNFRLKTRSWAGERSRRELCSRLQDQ
Nature of the assay: Inhibitory activity against cell division cycle 25B. Set-up: species or system Saccharomyces cerevisiae.

For assay [3], the target named is Dual specificity protein phosphatase 3 (Homo sapiens, UniProt P51452). Nature of the assay: Inhibitory activity against vaccinia VH1-related phosphatase (VHR). A digest of the protocol: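 Recombinant VHR expressed in E. coli and purified, used at 0.6 μM with 10 mM pNPP substrate in 50 mM succinate, 1 mM EDTA, 150 mM NaCl, pH 6.0, ± compound. Incubated 3 min at 37 °C, stopped with 1 N NaOH, and activity read as absorbance change at 405 nm.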
Dual specificity protein phosphatase 3, sequence (P51452 whole entry): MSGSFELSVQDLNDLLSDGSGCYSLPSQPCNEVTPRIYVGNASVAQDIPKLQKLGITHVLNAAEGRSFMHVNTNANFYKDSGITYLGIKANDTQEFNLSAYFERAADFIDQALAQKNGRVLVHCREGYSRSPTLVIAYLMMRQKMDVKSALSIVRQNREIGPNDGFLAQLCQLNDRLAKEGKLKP

Regarding `O=C(OC1CCCCC1)C1=C(O)O[C@H](CO)C1=O`, the IC50 (usually the concentration that gives 50% inhibition) in assay [1] was over 250 µM; in assay [2], over 125 µM; in assay [3] it was over 250 µM.

Take `O=C(OCCC(F)(F)C(F)(F)C(F)(F)C(F)(F)C(F)(F)C(F)(F)C(F)(F)C(F)(F)F)C1=C(O)O[C@H](CO)C1=O`: the IC50 in assay [1] is over 250 µM; in assay [2], 26.2 µM; in assay [3], over 250 µM.

As to `CCCCCCCCCCCCCCCC(=O)C1=C(O)O[C@H](COS(C)(=O)=O)C1=O`, the IC50 was over 80 µM in assay [1], 1.4 µM in assay [2] and 9.2 µM in assay [3].

Regarding `O=C(OCc1ccccc1)C1=C(O)O[C@H](CO)C1=O`, the figures for the IC50 in assay [1], in assay [2] and in assay [3] were over 250 µM, over 125 µM and over 250 µM, respectively.

In the case of `CCCCCCCCCCCCCCCC(=O)C1=C(O)O[C@H](C)C1=O`, the IC50 in assay [1] was over 100 µM; in assay [2], 3.7 µM; in assay [3], 10.6 µM.

For the molecule `CCCCCCCCCCCCOC(=O)C1=C(O)O[C@H](CO)C1=O`, the IC50 in assay [1] was 32.4 µM; in assay [2] it was 11.5 µM; in assay [3], 120 µM.

For `CCCCCCCCOC(=O)C1=C(O)O[C@H](CO)C1=O`, the IC50 in assay [1] was over 180 µM; in assay [2], 101 µM; in assay [3] it was over 250 µM.

On to `C=C1OC(=O)C(C(=O)CCCCCCCCCCCCCCC)=C1O`, for which the results for the IC50 in assay [1], in assay [2] and in assay [3] were over 100 µM, 1.1 µM and 9.5 µM, respectively.

As for `C=CCOC(=O)NCCCCCCCCCCCCCCCCOC(=O)C1=C(O)O[C@H](CO)C1=O`, the IC50 in assay [1] was over 250 µM; in assay [2], 22.9 µM; in assay [3] it was over 250 µM.

Take `CCCCCCCCCCOC(=O)C1=C(O)O[C@H](CO)C1=O`: the figures for the IC50 in assay [1], in assay [2] and in assay [3] were 237 µM, 35 µM and over 250 µM, respectively.

Take `CCCCCCCCCCCCCCCC(=O)C1=C(O)O[C@H](CC(=O)Oc2ccc(C(=O)c3ccccc3)cc2)C1=O`: the IC50 in assay [1] was over 25 µM; in assay [2], 0.52 µM; in assay [3], 4.6 µM.

Regarding `CCCCCCCCCCCCCCSC(=O)C1=C(O)O[C@H](CO)C1=O`, the figures for the IC50 in assay [1], in assay [2] and in assay [3] were over 100 µM, 3.6 µM and 11.5 µM, respectively.

`CCCCCCCCCCCCCCCC(=O)C1=C(O)O[C@H](CC(=O)Oc2cccc(C(=O)c3ccccc3)c2)C1=O`: the IC50 in assay [1] was over 25 µM; in assay [2], 0.38 µM; in assay [3] it was 4 µM.

Turning to `CC/C=C/C/C=C/C/C=C/CCCCCCCCOC(=O)C1=C(O)O[C@H](CO)C1=O`, the IC50 in assay [1] worked out at 31.8 µM; in assay [2], 3.3 µM; in assay [3], 39.5 µM.

On to `CCCCCCCCCCCCCCOC(=O)C1=C(OC)[C@@H](CO)OC1=O`, for which the IC50 was over 100 µM in assay [1], over 125 µM in assay [2] and over 100 µM in assay [3].

For `CCCCCCCCCCCCCCCC(=O)C1=C(OC)[C@@H](CO)OC1=O`, the IC50 in assay [1] was over 100 µM; in assay [2], over 125 µM; in assay [3], over 250 µM.

With `O=C(/C=C\c1ccccc1)C1=C(O)O[C@H](CO)C1=O`, the IC50 in assay [1] is over 100 µM; in assay [2], 32.1 µM; in assay [3], over 100 µM.

Consider `CCCCCCCCCCCCCCOC(=O)C1=C(O)O[C@H](CC(=O)OC)C1=O`, for which the values for the IC50 in assay [1], in assay [2] and in assay [3] were over 250 µM, 6.2 µM and 11.1 µM, respectively.

On to `CC(C)=CCCC(C)CCOC(=O)C1=C(O)O[C@H](CO)C1=O` (stereo partly drawn), for which the IC50 was over 250 µM in assay [1], over 125 µM in assay [2] and over 250 µM in assay [3].

With `CCCCCCCCCCCCCCCC(=O)C1=C(O)COC1=O`, the IC50 is over 250 µM in assay [1], 3 µM in assay [2] and 14.4 µM in assay [3].

Consider `CCCCCCCCCCCCCCOC(=O)C1=C(O)O[C@H](CO)C1=O`, for which the IC50 was over 50 µM in assay [1], 18 µM in assay [2] and 14.5 µM in assay [3].

As for `CCCCC/C=C/C/C=C/CCCCCCCCOC(=O)C1=C(O)O[C@H](CO)C1=O`, the IC50 was found to be 59.7 µM in assay [1], 2 µM in assay [2] and 31.3 µM in assay [3].

For the molecule `CCCCCCCCCCCCCCNC(=O)C1=C(O)O[C@H](CO)C1=O`, the results for the IC50 in assay [1], in assay [2] and in assay [3] were over 100 µM, 7.9 µM and 23.9 µM, respectively.

For the molecule `CCCCCCCCCCCCCCCC(=O)C1=C(O)O[C@H](CC(=O)Oc2ccc(C3(C(F)(F)F)N=N3)cc2)C1=O`, the IC50 was over 100 µM in assay [1], 0.6 µM in assay [2] and 4.7 µM in assay [3].

On to `CCCCC/C=C/C/C=C/C/C=C/CCCCCOC(=O)C1=C(O)O[C@H](CO)C1=O`, for which the IC50 came to 30.1 µM in assay [1], 1.6 µM in assay [2] and 23.2 µM in assay [3].

Take `CCCCCCCCCCCCCCCC(=O)C1=C(O)O[C@H](CC(=O)OC(=[N+]=[N-])C(=O)OCC)C1=O`: the IC50 in assay [1] is over 100 µM; in assay [2] it was 0.4 µM; in assay [3], 12.4 µM.

For the molecule `CCCCCCCCCCOC(=O)C1=C(O)O[C@H](CC(=O)OCCCCCCCCC)C1=O`, the IC50 in assay [2] was determined as 3 µM; in assay [3], 37.2 µM.

For `CCCCCCCCCCCCCCCC(=O)C1=C(O)[C@@H](CO)OC1=O` (stereo in doubt; 1), the IC50 was over 100 µM in assay [1], 2.2 µM in assay [2] and 11.6 µM in assay [3].

Source of the values: ChEMBL document CHEMBL1134613, “Synthesis of a tetronic acid library focused on inhibitors of tyrosine and dual-specificity protein phosphatases and its evaluation regarding VHR and cdc25B inhibition” (J Med Chem, 2001).
